Compound activity as filed in PubChem.
CHO parental Ca: counter-screen: ATP calcium response change in parental CHO cells; 330,000 compounds, 0.63% hits; parental CHO-K1, ATP-induced calcium, Fluo-8 fluorescence; AID 463079; inhibition, % at 5.6 µM;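 active = inhibition above that plate's mean sample inhibition plus 3 SD, cut at about 26% in these data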
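Assay system – parental CHO cells · Reagent – ATP stimulus · Detection – intracellular calcium via Fluo-8 no-wash fluorescent dye · Evaluation – percent inhibition of ATP-evoked calcium rise, normalized to controls · Controls – ATP wells versus no-ATP DMSO wells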
EP2 mod: modulators of human EP2 prostaglandin E2 receptor | EP2-expressing cells, cAMP HTRF FRET, PGE2 co-stimulation | induction, % at 25 µM | 260,000 compounds, 0.83% hits;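 active = compounds whose cAMP rise, as percent of the full-agonist control response, exceeds 60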;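 note: rat C6 glioma line stably carrying human EP2 under a CMV promoter; the protocol text gives 20 µM as final concentration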
OX1R antag-1: blocks the human orexin 1 receptor; O43613; CHO/OX1R cells, Fluo-8 calcium fluorescence, orexin A; inhibition, % at 5 µM; 330,000 compounds, 0.43% hits;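 active = inhibition above its plate's threshold, mean inhibition of all tested compounds on the plate plus 3 SD, cut at about 37% in these data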
Target sequence (O43613 whole entry, looked up): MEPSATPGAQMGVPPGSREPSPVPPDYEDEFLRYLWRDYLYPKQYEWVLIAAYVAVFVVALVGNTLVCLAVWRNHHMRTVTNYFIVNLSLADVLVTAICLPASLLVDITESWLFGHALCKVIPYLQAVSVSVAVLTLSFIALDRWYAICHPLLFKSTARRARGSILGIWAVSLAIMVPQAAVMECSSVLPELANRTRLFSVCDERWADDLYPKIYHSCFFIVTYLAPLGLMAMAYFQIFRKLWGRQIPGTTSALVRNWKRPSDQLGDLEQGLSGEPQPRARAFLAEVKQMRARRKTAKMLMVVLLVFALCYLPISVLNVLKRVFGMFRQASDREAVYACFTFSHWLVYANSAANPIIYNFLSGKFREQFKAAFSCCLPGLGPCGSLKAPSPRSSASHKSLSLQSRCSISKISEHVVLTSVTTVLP
OX1R antag-2: OX1R (human) antagonism. O43613. 330,000 compounds, 1.8% hits. inhibition, % at 6.6 µM. OX1R-expressing cells, FRET antagonist read-out; in the data active = inhibition mostly above about 38%, no sharp cut-off; inactive = mostly below about 40%
GPR7 antagonist: antagonists of human GPR7 (neuropeptides B/W receptor 1). GPR7-expressing cells, fluorescence antagonist assay. 290,000 compounds, 1.1% hits. P48145. inhibition, % at 4.4 µM; in the data active = inhibition above about 16%, passing the limit was not always enough;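 note: cells stimulated with the agonist NPW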
EP2 antag: EP2 receptor (human) inhibition; 260,000 compounds, 0.52% hits; inhibition, % at 25 µM; C6 glioma cells expressing human EP2, cAMP TR-FRET; cells stimulated with saturating PGE2; P43116;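 active = percent inhibition above 40 after rounding to a whole number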;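 note: rat C6 glioma host cells with rolipram phosphodiesterase inhibitor present; the protocol text gives 20 µM as final concentration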
EP2 confirm: human EP2 receptor cAMP induction, negative in counter-screens; 1,300 compounds, 47% hits; C6 glioma EP2 cells, cAMP HTRF induction; plus low (about EC15) PGE2 agonist; calls only at 20 µM (by protocol); shares compounds with EP2 mod;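 active = cAMP induction above 50% in the main assay while under 30% in all four parallel counter assays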;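 note: rat C6 glioma cells stably expressing human EP2 receptor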
Of the large screens only hits and unclear results are named; the others gave an inactive call (follow-up assays come after a bar, where shown); ! = repeats disagree. Only some compounds are listed: those with a hit (about 3.7% of all), similar ones and a draw of the others.

Cc1cc(NC(=O)Cn2nnc3sc4c(c3c2=O)CCC(C(C)(C)C)C4)no1 (stereo unspecified)	none | EP2 confirm inactive
O=c1cc(N2CCCCC2)c(-c2ccccc2)nn1Cc1ccccc1	EP2 mod 82 | EP2 confirm active
CC1(C)CNC(=O)CC(C)(C)N1O	none
C/C(=C(/CCO)SSCC1CCCO1)N(C=O)Cc1cnc(C)nc1N (stereo unspecified)	none (no result: EP2 mod, GPR7 antagonist, EP2 antag)
O=C(N/N=C/c1ccccc1[N+](=O)[O-])c1cnccn1	none
CCOc1ccc(C2=Nn3c(nnc3-c3ccccc3OC)SC2)cc1	EP2 mod 74.1 | EP2 confirm active
COc1ccc(N2C(=O)N(Cc3ccc(C)cc3)c3ccccc3S2(=O)=O)cc1	EP2 mod 79 | EP2 confirm active
COc1cc(/C=C2\C(=O)N(c3ccccc3)N=C2C)ccc1Oc1ccc([N+](=O)[O-])cc1[N+](=O)[O-]	none
CCc1cc(-c2[nH]ncc2-c2ccc(OC)cc2)c(O)cc1O	none (no result: EP2 mod, EP2 antag)
NC(=O)CSc1nc(-c2ccccc2)c(-c2ccccc2)o1	EP2 mod 67 | EP2 confirm active
COc1ccccc1NC(=O)c1[nH]c(C)c(C(C)=O)c1C	none
Cc1ccc(S(=O)(=O)NCC(=O)OCN2C(=O)c3ccccc3C2=O)cc1	EP2 mod 67 | EP2 confirm inactive
Cc1ccc(S(=O)(=O)NNC(=O)c2cnn(-c3ccccc3)c2-n2cccc2)cc1	none
O=C(Nc1ccc2c(c1)OCO2)c1cccc2c1C(=O)N(C1CCCCC1)C2	EP2 mod 71.1 | EP2 confirm active
Cc1nn(-c2ccccc2)c(C)c1/C=N/NC(=O)c1cc(-c2ccc(Br)s2)[nH]n1	none
CCOC(=O)c1c(C=O)c(C)n(Cc2ccccc2Cl)c1C	EP2 mod 72.2 | EP2 confirm inactive
C=CCn1c(-c2ccccc2)nc2nc3ccccc3nc21	none
COc1ccc(NC(=S)NC(=O)Cc2ccccc2)c(OC)c1	none (no result: EP2 mod, EP2 antag)
COc1cccc(N=c2oc3c(C)ncc(CO)c3cc2C(=O)Nc2ccccc2OC)c1	EP2 mod 68 (no result: CHO parental Ca, OX1R antag-1, OX1R antag-2, EP2 antag) | EP2 confirm inactive
CCOc1ccc(-c2nnc3n2N=C(c2ccc(OC)cc2)CS3)cc1	EP2 mod 74.9 | EP2 confirm active
CC(C(=O)c1c[nH]c(C(N)=O)c1)c1ncc(C(F)(F)F)cc1Cl (stereo unspecified)	none
Cc1nn(Cc2c(Cl)cccc2Cl)c(C)c1C(=O)NCc1ccc(C)n1C	EP2 mod 74.7 | EP2 confirm inactive
CCCn1cnc2sc(CC)cc2c1=O	none | EP2 confirm inactive
N#Cc1c(-c2ccc(F)cc2)cc(-c2cccnc2)nc1N	none
C(=N\N1CCN(C2c3ccccc3-c3ccccc32)CC1)/c1cccnc1	EP2 mod 73.7 | EP2 confirm inactive
COc1cc(C(=O)Nc2ccc3c(c2)C(=O)c2ccccc2C3=O)cc(OC)c1OC	none
CCC(=O)Oc1ccc(C(CC)C(CC)c2ccc(OC(=O)CC)cc2)cc1 (stereo unspecified)	EP2 mod 69 | EP2 confirm active
c1cncc(-c2nc(N3CCOCC3)c3c4c(sc3n2)CCC4)c1	none | EP2 confirm inactive
CC(=O)Nc1ccc(NC(=O)C2CCCN2C(=O)Nc2ccccc2[N+](=O)[O-])cc1 (stereo unspecified)	none
CCOC(=O)c1c(NC(=O)CSC(=S)N(C)C)sc(C)c1C	EP2 mod 66 | EP2 confirm active
CCOC(=O)c1ccccc1NC(=O)COC(=O)CCCOc1ccccc1	none (no result: EP2 mod, GPR7 antagonist, EP2 antag)
CC(C)c1nc2ccccc2c2nn(CC(=O)N3CCOCC3)c(=O)n12	none (no result: CHO parental Ca, OX1R antag-1, OX1R antag-2, GPR7 antagonist, EP2 antag)
CCN(CC(=O)NCc1ccc(Cl)cc1)C(=O)c1ccc(S(=O)(=O)NCc2ccco2)cc1	none (no result: EP2 mod, EP2 antag)
CCOC(=O)c1ccccc1NC(=O)COc1ccccc1	EP2 mod 79.3 | EP2 confirm inactive
C[C@H]1CN([C@@H](C)CO)C(=O)c2cccc(NC(=O)Nc3ccc(C(F)(F)F)cc3)c2O[C@@H]1CN(C)C(=O)Nc1ccc(F)cc1	none (no result: EP2 mod, GPR7 antagonist, EP2 antag)
CC(=O)c1ccc2c(c1)Nc1ccccc1S2	none
Cc1cccc(CSc2ncnc3ccccc23)c1	EP2 mod 71.3 | EP2 confirm inactive
